Measured values taken from ChEMBL document CHEMBL4371052, “Diarylcarbonates are a new class of deubiquitinating enzyme inhibitor” (Bioorg Med Chem Lett, 2019).
The source made the active and inactive calls. The calls are words filed in the database; no cut-off is given here.

What was measured:
[1] = target: Ubiquitin carboxyl-terminal hydrolase 7 (Homo sapiens) (UniProt Q93009); assay: Inhibition of recombinant His6-tagged USP7 catalytic domain (unknown origin) assessed as association constant using Ub-AMC as substrate by fluorescence assay
[2] = Inhibition of deubiquitinase in HEK293T cells expressing N-terminal HA-tagged ubiquitin assessed as stabilization of HMW-Ub proteins after 2 hrs by Western blot analysis; type: cell-based, Homo sapiens
[3] = target: Ubiquitin carboxyl-terminal hydrolase 9X (Homo sapiens) (UniProt Q93008); assay: Inhibition of USP9x in human K562 cells assessed as decrease in Bcr-Abl expression at 50 uM measured after 4 hrs in presence of proteasome inhibitor bortezomib by Western blot analysis; type: cell-based
Outline: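 K562 cells treated with 50 μM compound with or without bortezomib (6 μM) for 4 h. Lysates were sonicated in SDS, and Bcr-Abl was measured by anti-Abl immunoblot with quantitation.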

[4] = target: Ubiquitin carboxyl-terminal hydrolase 7 (Homo sapiens) (UniProt Q93009); assay: Inhibition of USP7 in HEK293T cell lysates at 25 uM using HA-tagged vinyl-sulfone as substrate measured after 2 to 30 mins by Western blot analysis; type: subcellular; conditions: Lysate
Outline: (§1)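 HEK 293T lysate (1.5 mg/ml) given compound (25 μM) or DMSO at the same time as HA-Ub-VS (1.5 μM). Aliquots withdrawn over time were run on SDS-PAGE and immunoblotted for HA.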

[5] = Inhibition of deubiquitinase in HEK293T cells assessed as stabilization of K48-linked HMW-Ub protein by Western blot analysis; type: cell-based, Homo sapiens
K562 = assay: Cell cycle arrest in human K562 cells assessed as increase in accumulation at sub G1-phase after 24 hrs by propidium iodide staining based flow cytometry; type: functional
Outline: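 K562 cells exposed to compound for 24 h, then analysed for cell cycle by FACS. Sub-G1 cells were counted as apoptotic, with the G1 fraction reported separately.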

[6] = target: Ubiquitin carboxyl-terminal hydrolase 28 (Homo sapiens) (UniProt Q96RU2); assay: Inhibition of USP28 in HEK293T cell lysates at 25 uM using HA-tagged vinyl-sulfone as substrate measured after 2 to 30 mins by Western blot analysis; type: subcellular; conditions: Lysate; outline: as §1
[7] = target: Ubiquitin carboxyl-terminal hydrolase 15 (Homo sapiens) (UniProt Q9Y4E8); assay: Inhibition of USP15 in HEK293T cell lysates at 25 uM using HA-tagged vinyl-sulfone as substrate measured after 2 to 30 mins by Western blot analysis; type: subcellular; conditions: Lysate; outline: as §1
[8] = target: T1, Ubiquitin carboxyl-terminal hydrolase 19 (Homo sapiens) (UniProt O94966); assay: Inhibition of USP19 in HEK293T cell lysates at 25 uM using HA-tagged vinyl-sulfone as substrate preincubated for 19 to 60 mins followed by substrate addition and measured after 19 to 25 mins by Western blot analysis; type: subcellular; conditions: Lysate
T1 sequence (whole entry): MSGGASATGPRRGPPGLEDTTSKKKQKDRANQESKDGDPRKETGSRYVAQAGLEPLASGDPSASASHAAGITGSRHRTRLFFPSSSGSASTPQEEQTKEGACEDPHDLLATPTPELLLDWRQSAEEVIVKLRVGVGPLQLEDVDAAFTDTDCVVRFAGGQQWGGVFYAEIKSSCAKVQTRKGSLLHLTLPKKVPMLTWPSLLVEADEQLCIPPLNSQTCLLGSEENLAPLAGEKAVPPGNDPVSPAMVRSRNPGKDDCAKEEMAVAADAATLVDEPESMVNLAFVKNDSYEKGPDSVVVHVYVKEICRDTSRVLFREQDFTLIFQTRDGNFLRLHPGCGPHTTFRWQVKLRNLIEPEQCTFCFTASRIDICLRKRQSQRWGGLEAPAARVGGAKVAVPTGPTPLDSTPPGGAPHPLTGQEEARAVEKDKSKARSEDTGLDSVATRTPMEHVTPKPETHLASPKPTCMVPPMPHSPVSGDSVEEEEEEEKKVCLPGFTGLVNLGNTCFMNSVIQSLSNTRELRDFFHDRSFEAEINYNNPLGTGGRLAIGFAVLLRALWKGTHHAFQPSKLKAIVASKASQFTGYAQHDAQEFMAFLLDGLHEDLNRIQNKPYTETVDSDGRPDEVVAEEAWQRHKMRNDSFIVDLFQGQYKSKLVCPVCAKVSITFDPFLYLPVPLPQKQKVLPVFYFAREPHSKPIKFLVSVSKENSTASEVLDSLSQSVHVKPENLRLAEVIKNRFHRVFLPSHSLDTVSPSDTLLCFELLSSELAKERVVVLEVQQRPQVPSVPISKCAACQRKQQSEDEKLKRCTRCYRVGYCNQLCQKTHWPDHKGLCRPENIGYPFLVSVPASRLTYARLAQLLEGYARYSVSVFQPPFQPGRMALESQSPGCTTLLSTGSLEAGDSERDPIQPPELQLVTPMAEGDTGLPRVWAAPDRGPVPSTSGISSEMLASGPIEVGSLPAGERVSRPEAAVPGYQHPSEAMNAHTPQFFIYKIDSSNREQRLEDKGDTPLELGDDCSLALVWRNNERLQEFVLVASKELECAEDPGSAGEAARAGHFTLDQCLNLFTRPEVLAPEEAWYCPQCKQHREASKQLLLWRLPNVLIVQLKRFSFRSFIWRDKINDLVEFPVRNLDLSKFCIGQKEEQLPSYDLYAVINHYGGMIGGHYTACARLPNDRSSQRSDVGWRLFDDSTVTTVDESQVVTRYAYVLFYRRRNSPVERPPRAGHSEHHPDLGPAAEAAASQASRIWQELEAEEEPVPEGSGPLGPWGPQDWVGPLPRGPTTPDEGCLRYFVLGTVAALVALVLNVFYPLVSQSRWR

Sequence of Ubiquitin carboxyl-terminal hydrolase 7 (Homo sapiens) (Q93009 whole entry, looked up, the tested form may be a part): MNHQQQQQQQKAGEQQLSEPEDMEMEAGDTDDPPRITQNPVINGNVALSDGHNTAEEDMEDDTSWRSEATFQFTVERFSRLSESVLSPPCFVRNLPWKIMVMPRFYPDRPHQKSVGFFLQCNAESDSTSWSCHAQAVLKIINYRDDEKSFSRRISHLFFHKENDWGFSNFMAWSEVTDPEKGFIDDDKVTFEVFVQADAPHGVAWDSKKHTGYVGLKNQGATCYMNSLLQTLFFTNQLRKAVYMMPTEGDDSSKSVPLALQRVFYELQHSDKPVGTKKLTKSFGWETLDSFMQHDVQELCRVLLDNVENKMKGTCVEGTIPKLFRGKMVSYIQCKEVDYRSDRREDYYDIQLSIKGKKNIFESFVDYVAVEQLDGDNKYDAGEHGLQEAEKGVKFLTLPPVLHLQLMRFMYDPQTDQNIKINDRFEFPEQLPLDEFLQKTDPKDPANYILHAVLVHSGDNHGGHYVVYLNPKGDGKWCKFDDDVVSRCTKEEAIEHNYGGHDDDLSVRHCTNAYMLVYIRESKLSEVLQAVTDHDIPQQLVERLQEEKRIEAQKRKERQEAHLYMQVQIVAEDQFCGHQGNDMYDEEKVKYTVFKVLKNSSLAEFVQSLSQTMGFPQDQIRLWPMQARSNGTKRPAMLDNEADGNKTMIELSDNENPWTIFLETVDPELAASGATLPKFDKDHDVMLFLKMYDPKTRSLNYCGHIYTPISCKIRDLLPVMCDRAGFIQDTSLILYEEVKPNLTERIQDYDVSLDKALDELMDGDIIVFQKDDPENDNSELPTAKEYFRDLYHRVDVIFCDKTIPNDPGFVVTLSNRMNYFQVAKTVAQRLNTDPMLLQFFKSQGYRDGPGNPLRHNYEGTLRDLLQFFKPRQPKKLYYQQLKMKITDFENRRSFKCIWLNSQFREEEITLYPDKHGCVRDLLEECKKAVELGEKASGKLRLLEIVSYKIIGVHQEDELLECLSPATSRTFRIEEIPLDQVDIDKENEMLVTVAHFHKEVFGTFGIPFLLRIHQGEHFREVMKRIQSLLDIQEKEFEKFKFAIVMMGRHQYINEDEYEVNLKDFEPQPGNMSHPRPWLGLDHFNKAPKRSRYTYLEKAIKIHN
Sequence of Ubiquitin carboxyl-terminal hydrolase 15 (Homo sapiens) (Q9Y4E8 whole entry): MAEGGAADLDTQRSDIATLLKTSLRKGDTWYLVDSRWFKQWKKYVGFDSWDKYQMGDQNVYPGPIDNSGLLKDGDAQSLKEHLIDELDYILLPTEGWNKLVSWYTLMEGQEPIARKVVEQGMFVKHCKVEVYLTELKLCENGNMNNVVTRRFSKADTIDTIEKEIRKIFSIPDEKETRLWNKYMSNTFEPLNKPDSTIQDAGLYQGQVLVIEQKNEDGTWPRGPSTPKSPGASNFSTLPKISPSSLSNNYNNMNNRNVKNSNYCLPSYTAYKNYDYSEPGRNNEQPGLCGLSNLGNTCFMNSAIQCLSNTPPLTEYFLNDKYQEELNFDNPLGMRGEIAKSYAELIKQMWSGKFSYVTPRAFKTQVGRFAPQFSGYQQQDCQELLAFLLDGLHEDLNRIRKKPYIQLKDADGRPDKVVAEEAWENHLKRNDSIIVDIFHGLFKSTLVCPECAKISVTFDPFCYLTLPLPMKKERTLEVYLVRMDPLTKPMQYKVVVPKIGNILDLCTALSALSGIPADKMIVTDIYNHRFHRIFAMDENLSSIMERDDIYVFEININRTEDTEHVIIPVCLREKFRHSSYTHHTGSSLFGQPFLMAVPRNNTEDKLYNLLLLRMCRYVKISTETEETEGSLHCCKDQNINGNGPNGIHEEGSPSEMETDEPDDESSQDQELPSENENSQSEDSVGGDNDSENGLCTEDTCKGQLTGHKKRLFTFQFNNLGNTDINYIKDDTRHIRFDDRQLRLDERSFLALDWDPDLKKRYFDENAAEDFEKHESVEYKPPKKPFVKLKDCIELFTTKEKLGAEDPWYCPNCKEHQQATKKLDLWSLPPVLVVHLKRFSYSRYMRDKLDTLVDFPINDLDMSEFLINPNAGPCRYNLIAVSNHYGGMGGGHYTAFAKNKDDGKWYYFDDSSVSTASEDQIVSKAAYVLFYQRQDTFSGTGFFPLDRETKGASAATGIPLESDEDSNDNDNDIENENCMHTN
Sequence of Ubiquitin carboxyl-terminal hydrolase 9X (Homo sapiens) (Q93008 whole entry): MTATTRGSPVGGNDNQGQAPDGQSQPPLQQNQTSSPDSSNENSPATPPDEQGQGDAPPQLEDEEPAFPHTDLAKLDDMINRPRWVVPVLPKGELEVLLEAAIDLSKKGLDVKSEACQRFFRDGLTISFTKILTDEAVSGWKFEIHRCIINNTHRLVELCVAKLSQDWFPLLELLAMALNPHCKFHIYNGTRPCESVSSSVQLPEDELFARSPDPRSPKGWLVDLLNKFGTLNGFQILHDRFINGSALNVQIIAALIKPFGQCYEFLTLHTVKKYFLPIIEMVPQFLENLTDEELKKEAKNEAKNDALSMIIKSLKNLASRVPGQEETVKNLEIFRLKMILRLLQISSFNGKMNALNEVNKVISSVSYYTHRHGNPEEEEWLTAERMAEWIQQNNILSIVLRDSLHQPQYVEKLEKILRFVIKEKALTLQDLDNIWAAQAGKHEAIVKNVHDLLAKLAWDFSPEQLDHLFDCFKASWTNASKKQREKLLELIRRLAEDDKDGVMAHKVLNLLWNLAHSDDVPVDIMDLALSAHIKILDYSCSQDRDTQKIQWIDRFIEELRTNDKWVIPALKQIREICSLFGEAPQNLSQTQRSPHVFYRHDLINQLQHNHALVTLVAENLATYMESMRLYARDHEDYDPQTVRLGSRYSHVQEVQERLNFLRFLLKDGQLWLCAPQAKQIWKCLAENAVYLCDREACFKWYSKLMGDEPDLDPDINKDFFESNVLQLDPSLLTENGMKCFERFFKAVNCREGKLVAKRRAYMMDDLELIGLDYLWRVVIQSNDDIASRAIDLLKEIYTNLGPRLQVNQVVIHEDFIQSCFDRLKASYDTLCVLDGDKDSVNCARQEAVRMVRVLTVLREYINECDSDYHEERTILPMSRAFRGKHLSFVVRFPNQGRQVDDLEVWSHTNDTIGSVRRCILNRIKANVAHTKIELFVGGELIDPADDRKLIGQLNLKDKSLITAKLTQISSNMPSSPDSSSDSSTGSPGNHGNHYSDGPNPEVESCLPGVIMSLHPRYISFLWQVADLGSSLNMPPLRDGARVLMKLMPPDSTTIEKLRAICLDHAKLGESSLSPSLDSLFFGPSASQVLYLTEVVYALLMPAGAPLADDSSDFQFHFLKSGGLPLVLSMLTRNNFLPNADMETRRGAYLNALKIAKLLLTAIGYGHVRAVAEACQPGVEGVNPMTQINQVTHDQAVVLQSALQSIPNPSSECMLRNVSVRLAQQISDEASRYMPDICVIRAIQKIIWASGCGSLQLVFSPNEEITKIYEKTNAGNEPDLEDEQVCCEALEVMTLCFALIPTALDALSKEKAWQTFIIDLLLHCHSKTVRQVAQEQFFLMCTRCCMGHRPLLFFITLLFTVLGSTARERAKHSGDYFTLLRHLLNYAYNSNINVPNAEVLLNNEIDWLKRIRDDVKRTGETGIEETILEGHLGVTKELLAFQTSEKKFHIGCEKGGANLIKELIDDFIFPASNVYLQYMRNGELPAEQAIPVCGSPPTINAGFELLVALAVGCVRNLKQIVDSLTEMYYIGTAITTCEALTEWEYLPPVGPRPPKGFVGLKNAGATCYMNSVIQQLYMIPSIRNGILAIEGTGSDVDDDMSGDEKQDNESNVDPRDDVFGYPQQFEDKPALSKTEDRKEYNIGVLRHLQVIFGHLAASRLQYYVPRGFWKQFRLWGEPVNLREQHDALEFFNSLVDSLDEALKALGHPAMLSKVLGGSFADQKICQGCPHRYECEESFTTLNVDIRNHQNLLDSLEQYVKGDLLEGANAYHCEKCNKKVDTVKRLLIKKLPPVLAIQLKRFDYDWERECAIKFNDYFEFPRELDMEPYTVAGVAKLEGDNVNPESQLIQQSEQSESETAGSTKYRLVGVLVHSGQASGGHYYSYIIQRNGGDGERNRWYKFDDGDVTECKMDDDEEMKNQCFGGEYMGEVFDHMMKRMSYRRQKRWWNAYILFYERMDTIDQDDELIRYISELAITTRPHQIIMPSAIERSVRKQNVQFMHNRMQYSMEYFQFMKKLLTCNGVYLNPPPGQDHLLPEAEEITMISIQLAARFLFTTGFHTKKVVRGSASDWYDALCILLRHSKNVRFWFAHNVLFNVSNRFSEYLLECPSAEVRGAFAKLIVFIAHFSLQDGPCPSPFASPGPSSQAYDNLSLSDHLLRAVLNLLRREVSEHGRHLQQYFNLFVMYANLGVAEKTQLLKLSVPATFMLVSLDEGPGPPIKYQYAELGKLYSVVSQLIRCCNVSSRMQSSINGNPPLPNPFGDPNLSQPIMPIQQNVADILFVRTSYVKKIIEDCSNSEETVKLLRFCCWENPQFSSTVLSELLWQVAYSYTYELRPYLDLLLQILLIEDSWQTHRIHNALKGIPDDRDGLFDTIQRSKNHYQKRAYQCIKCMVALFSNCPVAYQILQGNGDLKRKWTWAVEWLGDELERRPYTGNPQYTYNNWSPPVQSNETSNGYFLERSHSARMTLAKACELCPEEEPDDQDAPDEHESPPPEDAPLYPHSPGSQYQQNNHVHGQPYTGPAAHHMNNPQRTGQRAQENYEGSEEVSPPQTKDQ

K [1]: 9 M⁻¹ s⁻¹
EC50 [2]: 20 µM
inhibition [3]: Active
inhibition [4]: inactive
EC50 [5]: < 50 µM
inhibition [6]: inactive
inhibition [7]: inactive
inhibition [8]: Active
SMILES: NCc1ccc(OC(=O)Oc2ccc3ccccc3c2)cc1
Activity (K562): Dose-dependent effect
